Assays:
Type in all cases: functional
Brassica juncea = assay: Herbicidal activity against Brassica juncea assessed as growth inhibition at 150 g of active ingredient/ha administered using post-emergence treatment measured 15 days post treatment protocol under greenhouse conditions
Outline: (§1)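 Test agents were formulated as 100 g/L emulsified concentrates (DMF solvent, TW-80 emulsifier), diluted with water and sprayed postemergence on pot-grown weeds. Seeds were sown 1-3 cm deep in clay soil (pH 6.5, 1.6% organic matter, 37.3% clay, CEC […]) and grown at 15–30 °C in a greenhouse. Dicots were treated at the two-leaf stage. Untreated and DMF-treated plants served as controls. Activity was scored visually 15 days after treatment.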

Setaria viridis = assay: Herbicidal activity against Setaria viridis (green foxtail) assessed as growth inhibition at 150 g of active ingredient/ha administered using post-emergence treatment measured 15 days post treatment protocol under greenhouse conditions; outline: as §1
Echinochloa crus-galli = assay: Herbicidal activity against Echinochloa crus-galli (barnyard grass) assessed as growth inhibition at 150 g of active ingredient/ha administered using post-emergence treatment measured 15 days post treatment protocol under greenhouse conditions; outline: as §1
Chenopodium album = assay: Herbicidal activity against Chenopodium album assessed as growth inhibition at 150 g of active ingredient/ha administered using post-emergence treatment measured 15 days post treatment protocol under greenhouse conditions; outline: as §1
Amaranthus retroflexus = assay: Herbicidal activity against Amaranthus retroflexus assessed as growth inhibition at 150 g of active ingredient/ha administered using post-emergence treatment measured 15 days post treatment protocol under greenhouse conditions; outline: as §1
Digitaria sanguinalis = assay: Herbicidal activity against Digitaria sanguinalis (hairy crabgrass) assessed as growth inhibition at 150 g of active ingredient/ha administered using post-emergence treatment measured 15 days post treatment protocol under greenhouse conditions; outline: as §1

Row | SMILES | growth inhibition (GI) (Brassica juncea) [%] | growth inhibition (GI) (Setaria viridis) [%] | growth inhibition (GI) (Echinochloa crus-galli) [%] | growth inhibition (GI) (Chenopodium album) [%] | growth inhibition (GI) (Amaranthus retroflexus) [%] | growth inhibition (GI) (Digitaria sanguinalis) [%]
1 | Cc1nn(-c2cc(N3C(=O)c4ccccc4C3=O)c(Br)cc2F)c(=O)n1C(F)F | >80 | >80 | 50 | >80 | 100 | >80
2 | Cc1nn(-c2cc(N3C(=O)c4ccccc4C3=O)c(Cl)cc2Cl)c(=O)n1C(F)F | <50 | 50 | 50 | 100 | 100 | 50
3 | Cc1nn(-c2cc(N3C(=O)c4ccccc4C3=O)c(F)cc2Br)c(=O)n1C(F)F | <50 | <50 | <50 | <50 | <50 | <50
4 | Cc1nn(-c2cc(N3C(=O)c4ccccc4C3=O)ccc2Cl)c(=O)n1C(F)F | <50 | <50 | <50 | <50 | <50 | <50
5 | Cc1nn(-c2cc(N3C(=O)C4=C(CCCC4)C3=O)c(Br)cc2F)c(=O)n1C(F)F | <50 | 50 | 50 | 100 | 100 | 50
6 | Cc1nn(-c2cc(N3C(=O)C4=C(CCCC4)C3=O)c(Cl)cc2Cl)c(=O)n1C(F)F | <50 | 50 | 50 | 100 | 100 | 50
7 | Cc1nn(-c2cc(N3C(=O)C4=C(CCCC4)C3=O)c(F)cc2Br)c(=O)n1C(F)F | 50 | <50 | <50 | <50 | 50 | <50
8 | Cc1nn(-c2cc(N3C(=O)C4=C(CCCC4)C3=O)ccc2Cl)c(=O)n1C(F)F | <50 | <50 | <50 | <50 | <50 | <50
9 | Cc1nn(-c2cc(N3C(=O)C4CCCCC4C3=O)c(Br)cc2F)c(=O)n1C(F)F (stereo not given) | 50 | 50 | 50 | 100 | 100 | 50
10 | Cc1nn(-c2cc(N3C(=O)C4CCCCC4C3=O)c(Cl)cc2Cl)c(=O)n1C(F)F (stereo not given) | <50 | <50 | <50 | >80 | 100 | <50
11 | Cc1nn(-c2cc(N3C(=O)C4CCCCC4C3=O)c(F)cc2Br)c(=O)n1C(F)F (stereo not given) | 50 | <50 | <50 | 50 | <50 | <50
12 | Cc1nn(-c2cc(N3C(=O)C4CCCCC4C3=O)ccc2Cl)c(=O)n1C(F)F (stereo not given) | <50 | <50 | <50 | <50 | <50 | <50
13 | Cc1nn(-c2cc(NC(=O)Nc3ccccc3)ccc2Cl)c(=O)n1C(F)F | <50 | <50 | <50 | <50 | <50 | <50
14 | Cc1nn(-c2cc(NC(=O)Nc3ccc(Cl)cc3)ccc2Cl)c(=O)n1C(F)F | <50 | <50 | <50 | <50 | <50 | <50
15 | Cc1nn(-c2cc(NC(=O)Nc3ccccc3)c(Br)cc2F)c(=O)n1C(F)F | <50 | <50 | <50 | <50 | <50 | <50
16 | Cc1nn(-c2cc(NC(=O)Nc3ccc(Cl)cc3)c(Br)cc2F)c(=O)n1C(F)F | <50 | <50 | <50 | <50 | <50 | <50
17 | Cc1nn(-c2cc(NC(=O)Nc3ccccc3)c(F)cc2Br)c(=O)n1C(F)F | <50 | <50 | <50 | <50 | <50 | <50
18 | Cc1nn(-c2cc(NC(=O)Nc3ccc(Cl)cc3)c(F)cc2Br)c(=O)n1C(F)F | <50 | <50 | <50 | <50 | <50 | <50
19 | Cc1nn(-c2cc(NC(=O)Nc3ccccc3)c(Cl)cc2Cl)c(=O)n1C(F)F | <50 | <50 | <50 | <50 | <50 | <50
20 | Cc1nn(-c2cc(NC(=O)Nc3ccc(Cl)cc3)c(Cl)cc2Cl)c(=O)n1C(F)F | <50 | <50 | <50 | <50 | <50 | <50

Reference: ChEMBL document CHEMBL3046880, “Syntheses and herbicidal activities of novel triazolinone derivatives” (J Agric Food Chem, 2008)
